Assay results published in ChEMBL document CHEMBL1153995, “Synthesis and biological evaluation of new enantiomerically pure azole derivatives as inhibitors of Mycobacterium tuberculosis” (2009).
≈ marks a conversion by molar mass, not a printed value.

Test system: Mycobacterium tuberculosis
Assay: Antimycobacterial activity against Mycobacterium tuberculosis H37Rv ATCC 27294 after 21 to 28 days by two fold agar dilution method
Format: functional
Outline: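 Stock kept on Löwenstein-Jensen slants. Twofold agar dilution in Middlebrook 7H11 agar with 10% OADC, compounds at 0.0312–64 µg/mL. Inoculum grown in Middlebrook 7H9 with 10% ADC, suspension at 1.5 × 10⁵ cfu/mL, final 1.5 × 10³ per well. Incubated 21–28 days. MIC read as lowest concentration completely inhibiting visible growth.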

SMILES | MIC
Clc1ccccc1C(c1ccccc1)(c1ccccc1)n1ccnc1 [CLOTRIMAZOLE] | 20.4 µg/mL (≈ 59.2 µM)
Brc1ccc([C@@H](c2cn(-c3ccccc3)nn2)n2ccnc2)cc1 | 32 µg/mL (≈ 84.2 µM)
NNC(=O)c1ccncc1 [ISONIAZID] | 0.2 µg/mL (≈ 1.46 µM)
Fc1ccc([C@@H](c2cn(Cc3ccccc3)nn2)n2ccnc2)cc1 | 64 µg/mL (≈ 192 µM)
Clc1ccc(Cn2cc([C@H](c3ccc(Cl)cc3)n3ccnc3)nn2)cc1 | 32 µg/mL (≈ 83.3 µM)
Brc1ccc([C@@H](c2cn(Cc3ccccc3)nn2)n2ccnc2)cc1 | 32 µg/mL (≈ 81.2 µM)
Clc1ccc(COC(Cn2ccnc2)c2ccc(Cl)cc2Cl)cc1 (stereo not drawn) [ECONAZOLE] | 12.5 µg/mL (≈ 32.7 µM)
Brc1ccc([C@H](c2cn(-c3ccccc3)nn2)n2ccnc2)cc1 | 32 µg/mL (≈ 84.2 µM)
Brc1ccc([C@H](c2cn(Cc3ccccc3)nn2)n2ccnc2)cc1 | 16 µg/mL (≈ 40.6 µM)
Fc1ccc([C@@H](c2cn(-c3ccccc3)nn2)n2ccnc2)cc1 | 32 µg/mL (≈ 100 µM)
Clc1ccc(Cn2cc([C@@H](c3ccc(Cl)cc3)n3ccnc3)nn2)cc1 | 32 µg/mL (≈ 83.3 µM)
Fc1ccc([C@H](c2cn(Cc3ccccc3)nn2)n2ccnc2)cc1 | 64 µg/mL (≈ 192 µM)
Fc1ccc([C@H](c2cn(-c3ccccc3)nn2)n2ccnc2)cc1 | 32 µg/mL (≈ 100 µM)
